Laboratory results taken from ChEMBL document CHEMBL4052602, “Sesquiterpenoids with Various Carbocyclic Skeletons from the Flowers of Chrysanthemum indicum” (J Nat Prod, 2017).
Activity calls are given as the source filed them. The rule behind the calls is not given here.

Assays:
Vero [1] = assay: Cytotoxicity against African green monkey Vero cells assessed as decrease in cell viability at 90 uM after 2 days by MTT assay; type: cell-based; details: chlorocebus sabaeus, 48 h
[2] = tested on: Porcine epidemic diarrhea virus; assay: Antiviral activity against Porcine epidemic diarrhea virus infected in African green monkey Vero cells assessed as inhibition of virus-induced cytopathic effect at 20 to 90 uM after 3 days; type: functional
Method in brief: (§1)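 Vero cells were inoculated with PEDV for 2 h, then treated with compound and incubated 3 days, with CPE inhibition as read-out. Screening was at 40 or 50 μM for non-cytotoxic compounds and at 20 μM for cytotoxic ones; the dose-response covered 20–90 μM. Azauridin was the positive control; mean ± SD, n = 3, versus virus-injected control.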

[3] = tested on: Porcine epidemic diarrhea virus; assay: Antiviral activity against Porcine epidemic diarrhea virus infected in African green monkey Vero cells assessed as decrease in spike protein expression levels at 45 uM after 24 hrs by Western blot analysis; type: functional
Method in brief: (§2)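 PEDV-infected Vero cells were incubated with or without compound for 24 h; single-compound tests were at 40 or 45 μM, and a dose series at 80, 40, 20 and 10 μM. Cells were lysed and blotted with nucleocapsid and spike antibodies. Azauridin was the positive control; mean ± SD, n = 3, versus virus-injected control.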

[4] = tested on: Porcine epidemic diarrhea virus; assay: Antiviral activity against Porcine epidemic diarrhea virus infected in African green monkey Vero cells assessed as decrease in nucleocapsid expression levels at 45 uM after 24 hrs by Western blot analysis; type: functional
Method in brief: (§3)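 Vero cells inoculated with PEDV, then incubated with or without compound (40 or 45 μM, or 10, 20, 40, 80 μM) for 24 h. Cells lysed and probed by Western blot with anti-nucleocapsid and anti-spike antibodies. Azauridin was the positive control. Values are relative to virus-infected control, mean ± SD (n = 3).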

[5] = tested on: Porcine epidemic diarrhea virus; assay: Antiviral activity against Porcine epidemic diarrhea virus infected in African green monkey Vero cells assessed as inhibition of virus-induced cytopathic effect after 3 days; type: functional; method in brief: as §1
[6] = tested on: Porcine epidemic diarrhea virus; assay: Antiviral activity against Porcine epidemic diarrhea virus infected in African green monkey Vero cells assessed as inhibition of virus-induced cytopathic effect at 40 uM after 3 days; type: functional; method in brief: as §1
Vero [7] = assay: Cytotoxicity against African green monkey Vero cells assessed as decrease in cell viability at 80 uM after 2 days by MTT assay; type: cell-based; details: chlorocebus sabaeus, 48 h
Vero [8] = assay: Cytotoxicity against African green monkey Vero cells assessed as decrease in cell viability at 20 to 70 uM after 2 days by MTT assay; type: cell-based; details: chlorocebus sabaeus, 48 h
Vero [9] = assay: Cytotoxicity against African green monkey Vero cells assessed as decrease in cell viability at 20 to 80 uM after 2 days by MTT assay; type: cell-based; details: chlorocebus sabaeus, 48 h
[10] = tested on: Porcine epidemic diarrhea virus; assay: Antiviral activity against Porcine epidemic diarrhea virus infected in African green monkey Vero cells assessed as inhibition of virus-induced cytopathic effect at 20 uM after 3 days; type: functional; method in brief: as §1
Vero [11] = assay: Cytotoxicity against African green monkey Vero cells assessed as decrease in cell viability at 70 uM after 2 days by MTT assay; type: cell-based; details: chlorocebus sabaeus, 48 h
[12] = tested on: Porcine epidemic diarrhea virus; assay: Antiviral activity against Porcine epidemic diarrhea virus infected in African green monkey Vero cells assessed as decrease in nucleocapsid synthesis after 24 hrs by DAPI staining-based fluorescence microscopy; type: functional
Method in brief: (§4)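 PEDV-infected Vero cells co-incubated with compound at 20, 40 or 80 μM for 24 h, with azauridin 20 μM as positive control. Cells fixed, permeabilized and stained with monoclonal antibody to nucleocapsid or spike. Antigen-expressing cells were scored by immunofluorescence and compared with uninfected and virus-infected controls.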

[13] = tested on: Porcine epidemic diarrhea virus; assay: Antiviral activity against Porcine epidemic diarrhea virus infected in African green monkey Vero cells assessed as decrease in nucleocapsid expression levels after 24 hrs by Western blot analysis; type: functional; method in brief: as §3
[14] = tested on: Porcine epidemic diarrhea virus; assay: Antiviral activity against Porcine epidemic diarrhea virus infected in African green monkey Vero cells assessed as decrease in spike protein expression levels at 10 to 80 uM after 24 hrs by Western blot analysis; type: functional; method in brief: as §2
[15] = tested on: Porcine epidemic diarrhea virus; assay: Antiviral activity against Porcine epidemic diarrhea virus infected in African green monkey Vero cells assessed as decrease in spike expression levels at 40 uM after 24 hrs by Western blot analysis; type: functional; method in brief: as §2
[16] = tested on: Porcine epidemic diarrhea virus; assay: Antiviral activity against Porcine epidemic diarrhea virus infected in African green monkey Vero cells assessed as decrease in spike protein expression levels after 24 hrs by Western blot analysis; type: functional; method in brief: as §2
[17] = tested on: Porcine epidemic diarrhea virus; assay: Antiviral activity against Porcine epidemic diarrhea virus infected in African green monkey Vero cells assessed as decrease in spike protein synthesis levels after 24 hrs by DAPI staining-based fluorescence microscopy; type: functional
Method in brief: (§5)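 Virus-injected Vero cells were incubated 24 h with compound at 80, 40 or 20 μM, or with azauridin (20 μM) as positive control. Cells were then fixed, permeabilized and stained with monoclonal antibody against spike (or nucleocapsid) protein for immunofluorescence, alongside noninjected cells.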

[18] = tested on: Porcine epidemic diarrhea virus; assay: Antiviral activity against Porcine epidemic diarrhea virus infected in African green monkey Vero cells assessed as decrease in nucleocapsid expression levels at 40 uM after 24 hrs by Western blot analysis; type: functional; method in brief: as §3
[19] = tested on: Porcine epidemic diarrhea virus; assay: Antiviral activity against Porcine epidemic diarrhea virus infected in African green monkey Vero cells assessed as decrease in spike protein synthesis at 20 to 80 uM after 24 hrs by DAPI staining-based fluorescence microscopy; type: functional; method in brief: as §5
[20] = tested on: Porcine epidemic diarrhea virus; assay: Antiviral activity against Porcine epidemic diarrhea virus infected in African green monkey Vero cells assessed as inhibition of virus-induced cytopathic effect at 20 to 80 uM after 3 days; type: functional
[21] = tested on: Porcine epidemic diarrhea virus; assay: Antiviral activity against Porcine epidemic diarrhea virus infected in African green monkey Vero cells assessed as decrease in nucleocapsid synthesis at 20 to 80 uM after 24 hrs by DAPI staining-based fluorescence microscopy; type: functional; method in brief: as §4
[22] = tested on: Porcine epidemic diarrhea virus; assay: Antiviral activity against Porcine epidemic diarrhea virus infected in African green monkey Vero cells assessed as decrease in nucleocapsid expression levels at 10 to 80 uM after 24 hrs by Western blot analysis; type: functional; method in brief: as §3

In the case of CC(=O)CC[C@@H]1[C@H]2CCC(=O)[C@@H](C(C)C)[C@@H]12, the Activity (Vero [1]) is reported as “Non-Toxic”.

With C=C1/C=C/[C@H](C(C)C)CCC(=C)[C@H](O)CC1 the Activity [2] was “Active”, the Activity [3] was “Active” and the Activity [4] was “Active”. For the same compound, the Activity [5] was “Dose-dependent effect” and the Activity (Vero [1]) was “Non-Toxic”.

For C[C@@H]1CCC(=O)[C@@H]2CC[C@@H](C(C)(C)O)C[C@@]12C, the Activity [6] was “Active” and the Activity (Vero [7]) was “Non-Toxic”.

C=C(C)[C@@H]1CC/C(C)=C\C[C@@H](O)C(=C)[C@@H](O)C1 was tested, and the Activity [6] was “Active” and the Activity (Vero [7]) was “Non-Toxic”.

In the case of C=C1CC[C@@H](O)[C@]2(C)C[C@@H]3[C@@H](C(C)C)[C@@H]3[C@@H]12, the Activity [2] is reported as “Active”, the Activity [3] is reported as “Active” and the Activity [4] is reported as “Active”. The Activity [5] was “Dose-dependent effect” and the Activity (Vero [1]) was “Non-Toxic”.

For C=C1CC[C@@H]2[C@H]([C@H]3[C@H]1CC[C@]3(C)O)C2(C)C [SPATHULENOL], the Activity (Vero [1]) was “Non-Toxic”.

C=C(C)[C@@H]1CC[C@@]2(C)[C@H](O)C[C@@H](O)C(=C)[C@@H]2C1 was tested, and the Activity [6] was “Active” and the Activity (Vero [7]) was “Non-Toxic”.

In the case of CC(=O)O[C@@H]1C=C(C)[C@@]2(O)CC=C(C)[C@H]2[C@@H]2OC(=O)[C@H](C)[C@H]21, the Activity (Vero [8]) is reported as “Toxic”.

In the case of C=C(C)[C@@H]1CC[C@]2(C)C(=C(C)C(=O)C[C@H]2O)C1 [LIGUCYPERONOL], the Activity [6] is reported as “Active” and the Activity (Vero [1]) is reported as “Non-Toxic”.

CC(C)(O)[C@@H]1C=C2C(CO)=CCC[C@@]2(C)CC1 was tested, and the Activity (Vero [9]) was “Toxic”.

In the case of C=C1CCC[C@]2(C)CC[C@@H](C(C)(C)O)[C@@H](O)[C@@]12O, the Activity [6] is reported as “Active” and the Activity (Vero [7]) is reported as “Non-Toxic”.

C=C1CC[C@@H](O)[C@]2(C)CC[C@@H](C(C)C)[C@H](O)[C@@H]12 was tested, and the Activity [6] was “Active” and the Activity (Vero [7]) was “Non-Toxic”.

For C=C1C(=O)O[C@@H]2[C@H]3C(C)=CC(=O)C3=C(C)C[C@H](O)[C@@H]12, the Activity (Vero [9]) was “Toxic” and the Activity [10] was “Active”.

With CC(=O)O[C@H]1CC(C)=C2C(=O)C=C(C)[C@@H]2[C@H]2OC(=O)[C@@H](C)[C@@H]21 the Activity (Vero [8]) was “Toxic”.

With CC(C)(O)[C@@H]1CC[C@@]2(C)CCC[C@]3(CO3)[C@]2(O)[C@@H]1O the Activity [6] was “Active” and the Activity (Vero [11]) was “Non-Toxic”.

C=C(C)[C@H]1CCC(=C)[C@@]2(O)C[C@H](O)C(=C)[C@@H](C1)O2 was tested, and the Activity (Vero [9]) was “Toxic”.

For C=C1CCC[C@@]2(C)CC[C@@H](C(C)(C)O)[C@@H](O)[C@@]12O, the Activity [12] was “Dose-dependent effect”, the Activity [13] was “Dose-dependent effect” and the Activity [14] was “Active”. The Activity [15] was “Active”, the Activity [16] was “Dose-dependent effect” and the Activity [17] was “Dose-dependent effect”. The Activity [18] was “Active”, the Activity [19] was “Active” and the Activity [5] was “Dose-dependent effect”. For the same compound, the Activity (Vero [7]) was “Non-Toxic”, the Activity [20] was “Active” and the Activity [21] was “Active”. The Activity [22] was “Active”.

With CC(C)(O)[C@@H]1CC[C@@]2(C)CCC[C@@]3(CO)O[C@@]23[C@@H]1O the Activity [6] was “Active” and the Activity (Vero [11]) was “Non-Toxic”.
